Results: ChEMBL document CHEMBL4219224, “Structure based drug design and in vitro metabolism study: Discovery of N-(4-methylthiophenyl)-N,2-dimethyl-cyclopenta[d]pyrimidine as a potent microtubule targeting agent” (Bioorg Med Chem, 2018)

How the values were obtained:
[1] = tested on: HeLa; assay: Antiproliferative activity against human HeLa cells expressing wild type beta3 tubulin by SRB assay; type: functional, cell-based
[2] = Induction of microtubule depolymerization in rat A10 cells by indirect immunofluorescence method; type: cell-based
In short: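 A-10 cells, which arrest in interphase, used to score loss of interphase microtubules. EC50 values calculated per an earlier method, minimum of three independent experiments.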

[3] = Inhibition of bovine brain tubulin polymerization assessed as reduction in tubulin assembly pretreated for 15 mins followed by GTP addition by spectrophotometric method; set-up: species or system Bos taurus
In short: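 Placed on ice, then 0.4 mM GTP (final) added. Turbidity read at 350 nm after a jump from 0 °C to 30 °C.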

[4] = species on record: Bos taurus; assay: Inhibition of [3H]colchicine binding to bovine brain tubulin at 5 uM measured after 10 mins by scintillation counting method relative to control
In short: (§1)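 Reactions of 0.1 mL held 1.0 μM bovine brain tubulin, 5.0 μM [3H]colchicine, inhibitor at 1.0 or 5.0 μM, colchicine-binding stabilizing components and 5% DMSO, assembled on ice with tubulin added last. Incubated 10 min at 37 °C, stopped with ice water, filtered through DEAE-cellulose filters. Bound radiolabel counted by scintillation.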

[5] = species on record: Bos taurus; assay: Inhibition of [3H]colchicine binding to bovine brain tubulin at 1 uM measured after 10 mins by scintillation counting method relative to control; in short: as §1
[6] = tested on: SK-OV-3; assay: Antiproliferative activity against human SKOV3 cells by SRB assay; type: functional, cell-based
[7] = Antiproliferative activity against human SKOV3-MDR1-M6/6 cells by SRB assay; type: functional
[8] = Resistance index, ratio of IC50 for human SKOV3-MDR1-M6/6 cells to IC50 for human SKOV3 cells; type: functional
In short: (§2)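 Antiproliferative IC50 by SRB assay (cellular protein) in each isogenic pair: SK-OV-3 parental versus Pgp-expressing, and parental HeLa versus wild-type βIII-tubulin-expressing HeLa. Rr is the IC50 ratio of the modified line to the parental line. At least three independent experiments, each in triplicate, mean ± SD.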

[9] = tested on: HeLa; assay: Antiproliferative activity against human HeLa cells by SRB assay; type: functional, cell-based
[10] = tested on: HeLa; assay: Resistance index, ratio of IC50 for human HeLa cells expressing wild type beta3 tubulin to IC50 for human HeLa cells; type: functional; in short: as §2
[11] = tested on: MDA-MB-435 (human); assay: Antiproliferative activity against human MDA-MB-435 cells by SRB assay
[12] = Retention time of the compound in human liver microsomes at 20 uM by LC-MS/MS analysis; type: ADME, microsome
In short: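 Human liver microsomes (both genders; 1.0 mg/mL) in 100 mM PBS pH 7.4 with 3 mM MgCl2 and 10 mM NADPH, preincubated at 37 °C. Reaction started with compound at 20 μM final (from DMSO stock); propranolol 5 μM as control. Aliquots at 0 and 60 min quenched in ice-cold ACN. Analysed by LC/MS/MS on a C18 column, 5–75% B gradient over 30 min, ESI.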

SMILES | IC50 [1] [nM] | EC50 [2] [nM] | IC50 [3] [nM] | inhibition [4] [%] | inhibition [5] [%] | IC50 [6] [nM] | IC50 [9] [nM] | IC50 [11] [nM] | Retention_time [12] [min] | IC50 [7] [nM] | Ratio IC50 [8] | Ratio IC50 [10]
COc1ccc(CN(C)c2nc(C)nc3c2CCC3)cc1 | – | > 10000 | – | – | – | – | – | 450 | – | – | – | –
COc1ccc([C@H](C)N(C)c2nc(C)nc3c2CCC3)cc1 | – | > 10000 | – | – | – | – | – | – | – | – | – | –
Cc1nc2c(c(N(C)c3ccc(N)cc3)n1)CCC2 | – | 5120 | – | – | – | – | – | 1220 | – | – | – | –
COc1ccc([C@@H](C)N(C)c2nc(C)nc3c2CCC3)cc1 | – | > 10000 | – | – | – | – | – | – | – | – | – | –
COc1ccc(N(C)c2nc(C)nc3c2CCC3)cc1 | 9.6 | 26 | 1600 | 92 | 70 | – | 12 | – | – | 16.4 | – | –
COc1ccc(/C=C\c2cc(OC)c(OC)c(OC)c2)cc1O [COMBRETASTATIN A4] | – | 13 | – | – | – | – | – | 3.4 | – | 6.6 | – | –
Cc1nc2c(c(N(C)c3ccc(O)cc3)n1)CCC2 | – | 5560 | – | – | – | – | – | 405 | – | – | – | –
Cc1nc2c(c(N(C)c3ccc(S(C)(=O)=O)cc3)n1)CCC2 | – | > 10000 | – | – | – | – | – | – | 9.6 | – | – | –

The next lines start with results.

IC50 [1] [nM] | EC50 [2] [nM] | IC50 [3] [nM] | inhibition [4] [%] | inhibition [5] [%] | IC50 [6] [nM] | IC50 [9] [nM] | IC50 [11] [nM] | Retention_time [12] [min] | SMILES | IC50 [7] [nM] | Ratio IC50 [8] | Ratio IC50 [10]
20.6 | 56 | 1100 | 83 | 59 | 23.9 | 22.8 | 18.4 | – | COc1ccc(N(C)c2nc(C)nc3c2CCC3)cc1C | 47.5 | 2 | 0.9
15.1 | 70 | 1200 | 85 | 64 | 18.7 | 16 | 12.1 | – | Cc1nc2c(c(N(C)c3ccc4c(c3)CCO4)n1)CCC2 | 29.8 | 1.6 | 0.9
10 | 31 | 1100 | 93 | 79 | 12.6 | 6.8 | 7.9 | 7.9 | Cc1nc2c(c(N(C)c3ccc([S+](C)[O-])cc3)n1)CCC2 (configuration not stated) | 19.9 | 1.6 | 1.5
– | 45 | – | – | – | 36.3 | 31 | 20 | – | CNc1ccc(N(C)c2nc(C)nc3c2CCC3)cc1 | 49.7 | 1.4 | 0.6
9.8 | 40 | 1200 | 85 | 65 | 13 | 11.3 | 8.2 | – | Cc1nc2c(c(N(C)c3ccc(N(C)C)cc3)n1)CCC2 | 22.6 | 1.7 | 0.9
